Source: ChEMBL document CHEMBL3286382, “Synthesis and biological evaluation of imidazo[1,2-a]pyrimidines and imidazo[1,2-a]pyridines as new inhibitors of the Wnt/β-catenin signaling” (Eur J Med Chem, 2014)
pIC50: −log10 of the molar value. Activity calls are given as the source filed them. No cut-off for these calls is given here.

What was measured:
[1] = test system: LoVo; test: Antiproliferative activity against human LoVo cells after 72 hrs by MTT assay; type: functional
Procedure, shortened: (§1)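 Cells grown in DMEM with 10% FBS, penicillin G, streptomycin and L-glutamine, seeded 7 x 10^3 per well, left 24 h, then exposed to scalar concentrations in complete medium for 72 h at 37 °C, 5% CO2. Viability read by MTT; IC50 taken as the concentration giving 50% inhibition of proliferation.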

[2] = test system: HepG2; test: Antiproliferative activity against human HepG2 cells after 72 hrs by MTT assay; type: functional; conditions: HepG2, 72 h; procedure, shortened: as §1
[3] = test system: HT-29; test: Antiproliferative activity against human HT-29 cells after 72 hrs by MTT assay; type: functional; conditions: HT-29, 72 h; procedure, shortened: as §1
[4] = test system: HT-29; test: Inhibition of Wnt signaling in human HT29 cells assessed as inhibition of beta-catenin-mediated Tcf/Lef transcriptional activity after 24 hrs by dual luciferase reporter gene assay relative to control; type: cell-based; conditions: HT-29, 24 h
[5] = test system: A549; test: Antiproliferative activity against human A549 cells after 72 hrs by MTT assay; type: functional; conditions: A549, 72 h; procedure, shortened: as §1
[6] = test system: HT-29; test: Inhibition of Wnt/beta-catenin signaling in human HT29 cells assessed as increase in phosphorylated c-myc level at 25 uM after 24 hrs by Western blot analysis; type: cell-based
Procedure, shortened: (§2)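 After 24 h exposure, HT-29 cells were washed in cold PBS, lysed on ice for 30 min and cleared at 15 000 g, 4 °C. 10 µg protein was run on 12% SDS-PAGE and transferred to PVDF. Blots were probed with specific primary antibodies, then peroxidase-labelled secondaries, and developed by ECL. β-actin re-probing served as the loading control.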

[7] = test system: HT-29; test: Inhibition of Wnt/beta-catenin signaling in human HT29 cells assessed as […] protein level at 25 uM after 24 hrs by Western blot analysis; type: cell-based; procedure, shortened: as §2
[8] = test system: HT-29; test: Cell cycle arrest in human HT-29 cells assessed as reduction of cells in S phase at 25 uM after 24 hrs by flow cytometry; type: functional, cell-based
Procedure, shortened: (§3)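 Exponentially growing HT-29 cells (1.5 × 10^5) were treated with the compounds for 24 h, then collected and fixed in ice-cold 70% ethanol. Fixed cells were treated with lysis buffer holding RNase A and 0.1% Triton X-100, stained with PI and analysed for DNA content by flow cytometry.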

[9] = Antiproliferative activity against human fibroblasts after 72 hrs by MTT assay; type: cell-based, Fibroblast
[10] = test system: HT-29; test: Inhibition of Wnt/beta-catenin signaling in human HT29 cells assessed as downregulation of cyclin B1 protein expression at 25 uM after 24 hrs by Western blot analysis; type: cell-based; procedure, shortened: as §2
[11] = test system: HT-29; test: Inhibition of Wnt/beta-catenin signaling in human HT29 cells assessed as […] in axin2 mRNA expression at 25 uM after 24 hrs by quantitative real-time PCR assay; type: cell-based
Procedure, shortened: (§4)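 Total RNA was extracted with TRIzol from HT-29 cells treated for 24 h. Transcripts were measured by real-time RT-PCR with GUS as the reference gene, and expression was expressed relative to untreated cells.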

[12] = test system: HT-29; test: Inhibition of Wnt/beta-catenin signaling in human HT29 cells assessed as effect on c-myc mRNA expression at 25 uM after 24 hrs by quantitative real-time PCR assay; type: cell-based; procedure, shortened: as §4
[13] = test system: HT-29; test: Cell cycle arrest in human HT-29 cells assessed as accumulation of cells at G1 phase at 25 uM after 24 hrs by flow cytometry; type: functional, cell-based; procedure, shortened: as §3
[14] = test system: HT-29; test: Cell cycle arrest in human HT-29 cells assessed as reduction of cells in G2/M phase at 25 uM after 24 hrs by flow cytometry; type: functional, cell-based; procedure, shortened: as §3
[15] = test system: HT-29; test: Inhibition of Wnt/beta-catenin signaling in human HT29 cells assessed as downregulation of cyclin D1 protein expression at 25 uM after 24 hrs by Western blot analysis; type: cell-based; procedure, shortened: as §2
[16] = test system: HT-29; test: Inhibition of Wnt/beta-catenin signaling in human HT29 cells assessed as GSK3-beta dephosphorylation at Ser21/Ser9 residues at 25 uM after 24 hrs by Western blot analysis; type: cell-based; procedure, shortened: as §2
[17] = test system: HT-29; test: Inhibition of Wnt/beta-catenin signaling in human HT29 cells assessed as decrease in TCF4 mRNA expression at 25 uM after 24 hrs by quantitative real-time PCR assay; type: cell-based; procedure, shortened: as §4
[18] = test system: HT-29; test: Inhibition of Wnt signaling in human HT29 cells assessed as inhibition of beta-catenin-mediated Tcf/Lef transcriptional activity at 25 uM after 24 hrs by dual luciferase reporter gene assay relative to control; type: cell-based
Procedure, shortened: (§5)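 HT-29 cells (1.4 x 10^4) were co-transfected with 1 µg BAT-LUX, which carries 7 TCF sites and the siamois promoter driving firefly luciferase, plus 1 µg Renilla vector. Cells were then treated at 37 °C for 24 h, with or without the GSK-3β inhibitor LiCl. Dual-Glo readout; values are the mean firefly/Renilla ratio.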

[19] = test system: HT-29; test: Inhibition of Wnt/beta-catenin signaling in human HT29 cells assessed as increase in p21 protein expression at 25 uM after 24 hrs by Western blot analysis; type: cell-based; procedure, shortened: as §2
[20] = test system: HT-29; test: Inhibition of Wnt signaling in human HT29 cells assessed as increase in cytoplasmic beta-catenin at 25 uM after 24 hrs by fluorescence microscopy; type: cell-based
Procedure, shortened: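 Cells were fixed in cold 4% formaldehyde for 15 min and stained with anti-β-catenin (mouse, 1:50), then an Alexa-conjugated secondary, with DAPI counterstain. Images were taken on a video-confocal microscope with a 60x objective.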

[21] = test system: HT-29; test: Inhibition of Wnt signaling in human HT29 cells assessed as inhibition of beta-catenin-mediated Tcf/Lef transcriptional activity at 25 uM after 24 hrs by dual luciferase reporter gene assay relative to control in presence of GSK-3beta inhibitor LiCl; type: cell-based; procedure, shortened: as §5
[22] = species: Danio rerio; test: Inhibition of Wnt/beta-catenin signaling in zebrafish larvae assessed as inhibition of Tcf/Lef transcriptional activity at 10 uM after 72 hrs by GFP reporter assay; type: functional, organism-based
Procedure, shortened: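 TCF/LEF-GFP reporter zebrafish were exposed from 24 hours post-fertilization for 72 h, with compounds dissolved in E3 medium that was renewed daily. GFP in the head and intestine was imaged by fluorescence stereomicroscope at 8X, alongside bright-field images.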

[23] = test system: HT-29; test: Inhibition of Wnt signaling in human HT29 cells assessed as beta-catenin dephosphorylation at S33/37/T41 residues at 25 uM after 24 hrs by Western blot analysis; type: cell-based; procedure, shortened: as §2
[24] = species: Danio rerio; test: Toxicity in zebrafish larvae assessed as mortality at 1 uM treated for 7 days; type: organism-based; conditions: in vivo, 168 h
Procedure, shortened: (§6)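 Wild-type zebrafish larvae raised under standard conditions were exposed to compounds dissolved in E3 medium. The medium containing compound was renewed every day for 7 days. The read-out was survival rate (mortality) at the end of exposure.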

[25] = species: Danio rerio; test: Toxicity in zebrafish larvae assessed as mortality at 5 to 25 uM treated for 7 days; type: organism-based; conditions: in vivo, 168 h; procedure, shortened: as §6

Row | GI50 [1] [µM] | GI50 [2] [µM] | GI50 [3] [µM] | pIC50 [4] | GI50 [5] [µM] | Compound | other results
1 |  |  | > 100 | 4.64 | 62.4 | Cc1ccn2cc(-c3ccc([N+](=O)[O-])cc3)nc2c1 | 
2 |  |  | 37.6 | 4.71 | 60 | Cc1ccc2nc(-c3ccc(N(Cc4ccccc4)Cc4ccccc4)cc3)cn2c1 | 
3 | 63.1 | 95.4 | > 100 |  | > 100 | O=C(Nc1cccc2cccnc12)c1ccc(N2C(=O)[C@@H]3[C@H](C2=O)[C@@H]2C=C[C@H]3C2)cc1 | inhibition [11]: Active; inhibition [18]: Active; inhibition [22]: Active; inhibition [21]: Active
4 | > 100 | > 100 | > 100 | 5.21 | > 100 | Cc1ccc2nc(-c3ccc([N+](=O)[O-])cc3)cn2c1 | inhibition [11]: Active; inhibition [16]: inactive; inhibition [18]: Active; inhibition [20]: Active; inhibition [21]: Active
5 |  |  | 17.5 | 4.75 |  | Cc1ccn2cc(-c3ccc(NCc4ccccc4)cc3)nc2c1 | GI50 at 72 h [9]: > 100 µM
6 | 90.7 | > 100 | > 100 | 5.01 | > 100 | Cc1ccc2nc(-c3ccc(NC(=O)c4ccccc4C(=O)O)cc3)cn2c1 | inhibition [7]: Active; inhibition [11]: Active; inhibition [16]: inactive; inhibition [23]: Active; inhibition [18]: Active; inhibition [20]: Active; inhibition [21]: Active
7 | 65.2 | > 100 | 82.9 | 4.28 | > 100 | Cc1ccc2nc(-c3ccc(N)cc3)cn2c1 | 
8 |  |  | 93.6 | 4.37 | > 100 | Cc1ccn2cc(-c3ccc(N)cc3)nc2c1 | 
9 | 74.9 | > 100 | > 100 | 4.79 | 71 | Cc1cc(OCc2ccccc2)n2cc(-c3ccc([N+](=O)[O-])cc3)nc2n1 | 
10 | 61.9 | > 100 | > 100 | 4.17 | 7 | COc1cc(OC)n2cc(-c3ccc(N(Cc4ccccc4)Cc4ccccc4)cc3)nc2n1 | 
11 | > 100 | > 100 | > 100 | 4.46 | > 100 | COc1cc(OC)n2cc(-c3ccc(NCc4ccccc4)cc3)nc2n1 | 
12 |  |  | > 100 | < 4.00 | > 100 | Cc1ccn2cc(-c3ccc(NC(=O)c4ccccc4C(=O)O)cc3)nc2c1 | 

Second part, the compound before the results:

Row | Compound | GI50 [1] [µM] | GI50 [2] [µM] | GI50 [3] [µM] | pIC50 [4] | GI50 [5] [µM] | other results
13 | CCCSc1nc(NC(C)=O)cc(OCc2ccccc2)n1 | 54.9 | 75.1 | 59.9 | 4.09 | 75.7 | 
14 | CC(C)Cn1c(SCc2ccccc2)nc(N)cc1=O | 68 | 77 | > 100 | 4.51 | 83.3 | 
15 | CC(=O)Nc1cc(OCc2ccccc2)nc(SCc2ccccc2)n1 | 40 | 42.9 | 65.8 | 4.34 | 35.2 | 
16 | Cc1cc(O)n2cc(-c3ccc([N+](=O)[O-])cc3)nc2n1 | 87.6 | > 100 | 90.1 | 4.98 | 38.9 | inhibition [6]: Active; inhibition [7]: Active; Activity [8]: inactive; GI50 at 72 h [9]: > 100 µM; inhibition [10]: Active; inhibition [11]: Active; inhibition [12]: inactive; Activity [13]: inactive; Activity [14]: inactive; inhibition [15]: Active; inhibition [16]: inactive; inhibition [17]: Active; inhibition [18]: Active; inhibition [19]: Active; inhibition [20]: Active; inhibition [21]: Active
17 | COc1cc(OC)n2cc(-c3ccc(N)cc3)nc2n1 | > 100 | > 100 | > 100 | 4.84 | > 100 | 
18 | CCCSc1nc(N)cc(OCc2ccccc2)n1 | 54.2 | 87.1 | 88.2 | 4.65 | 51 | 
19 | Nc1cc(OCc2ccccc2)nc(SCc2ccccc2)n1 | 53.7 | 49 | 53.9 | < 4.00 | 46.2 | 
20 | CC(C)COc1cc(N)nc(SCc2ccccc2)n1 | 54.5 | 60.8 | 40 | 4.14 | 18.7 | 
21 | O=C1[C@H](Cc2ccc(O)cc2)N2C(=O)CCN(C(=O)NCc3ccccc3)[C@H]2CN1Cc1cccc2ccccc12 | 15.6 | 12.7 | 17.2 | 4.73 | 6.1 | inhibition [11]: Active; inhibition [18]: Active; inhibition [21]: Active
22 | CC(=O)Nc1cc(=O)n(CC(C)C)c(SCc2ccccc2)n1 | 58.5 | 67.6 | 68.4 | 4.37 | 46.4 | 
23 | CNc1ccc(-c2cn3c(OC)cc(OC)nc3n2)cc1 | > 100 | > 100 | > 100 | 4.14 | > 100 | 
24 | Cc1ccc2nc(-c3ccc(NCc4ccccc4)cc3)cn2c1 |  | > 100 | 8.8 | 4.95 | 56.1 | inhibition [6]: Active; Activity [24]: Non-toxic; inhibition [7]: Active; Activity [25]: Toxic; Activity [8]: inactive; GI50 at 72 h [9]: > 100 µM; inhibition [10]: Active; inhibition [11]: Active; inhibition [12]: inactive; Activity [13]: inactive; Activity [14]: inactive; inhibition [15]: Active; inhibition [16]: inactive; inhibition [23]: Active; inhibition [17]: Active; inhibition [18]: Active; inhibition [19]: Active; inhibition [21]: Active
25 | Nc1cc(=O)n(Cc2ccccc2)c(SCc2ccccc2)n1 | 84.9 | 97.8 | 100 | 4.27 | > 100 | 
26 | CC(=O)Nc1cc(OCC(C)C)nc(SCc2ccccc2)n1 | 53.9 | 64.4 | 35.7 | < 4.00 | 19.9 | 
27 | COc1cc(OC)n2cc(-c3ccc([N+](=O)[O-])cc3)nc2n1 | 70.6 | 35.9 | > 100 | 4.24 | 36.6 | 
